Publication PMC8089085 (Drug Design, Development and Therapy, 2021)
Like-named read-outs stand apart in the source and are kept apart here.

What was measured:
[1] = type: in vivo, human
Procedure, shortened: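 Randomized open-label three-way crossover in healthy subjects: six sequences, five per sequence, ≥7 days washout. SGLT2 inhibitor 25 mg, PPAR-γ agonist 0.5 mg or both given orally once daily for 5 days, fasting ≥8 h. EDTA plasma sampled predose and 0.33–24 h after fifth dose; UPLC-MS/MS, calibration 5.00–1000 ng/mL. Noncompartmental analysis; mixed-effect model giving geometric mean ratios with 90% CI.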

healthy subjects = test: Tolerability assessment; type: in vivo, human; conditions: after multiple administrations in healthy subjects
Procedure, shortened: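 Healthy subjects given at least one dose were followed from first administration to study end. Monitoring covered vital signs (systolic and diastolic pressure, pulse rate), physical examinations and adverse events. Events were elicited by nonleading open questioning and individual interviews, and each was judged for relation to the investigational drug.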

[2] = lobeglitazone, with vs without empagliflozin
[3] = empagliflozin, with vs without lobeglitazone

| Compound | 90% CI of AUCtau combination therapy-to-monotherapy ratio [1, 2] | 90% CI of Cmax,ss combination therapy-to-monotherapy ratio [1, 2] | other tolerability parameters (laboratory test results, vital signs, physical examination) (healthy subjects) | 90% CI of AUCtau combination therapy-to-monotherapy ratio [1, 3] | 90% CI of Cmax,ss combination therapy-to-monotherapy ratio [1, 3] |
| --- | --- | --- | --- | --- | --- |
| COc1ccc(Oc2cc(N(C)CCOc3ccc(CC4SC(=O)NC4=O)cc3)ncn2)cc1 (stereo not drawn) [Lobeglitazone] | 0.851–1.018 | 0.869–0.995 | no clinically significant findings | – | – |
| OC[C@H]1O[C@@H](c2ccc(Cl)c(Cc3ccc(O[C@H]4CCOC4)cc3)c2)[C@H](O)[C@@H](O)[C@@H]1O [Empagliflozin] | – | – | no clinically significant findings | 0.945–1.133 | 0.956–1.150 |
